Measurements pooled from the literature.
Compare with care: the assays were run in different laboratories. pIC50: −log10 of the molar value. Values after ≈ are worked out from the molar mass of the structure shown.
Organism: Streptococcus pneumoniae
Observed: microbial growth

CC(C)CCCCCCCCCCCCCCCc1cc(O)cc(O)c1
pIC50: 4.15

C[C@H]1COCCN1c1nc(NCc2cccnc2C(F)(F)F)c2cccnc2n1
MIC (broth dilution): 32 to 64 µg/mL (≈ 79.1 to 158 µM)

CCCCCCCCCCCCCCCCCc1cc(O)cc(O)c1
pIC50: < 3.70

CNC(=O)Oc1c2c(c(O)c3cc(CN4CCC4)ccc13)C(=O)C1=C(O)[C@]3(O)C(=O)C(C(N)=O)=C(O)[C@@H](N(C)C)[C@@H]3C[C@@H]1C2
MIC (broth dilution; ATCC49619): 0.5 µg/mL (≈ 0.824 µM)

CN[C@@H]1[C@H](O)[C@H](NC)[C@H]2O[C@@]3(O)C(=O)C[C@@H](C)O[C@H]3O[C@@H]2[C@H]1O
MIC (broth dilution; DAW27): 25 µg/mL (≈ 75.2 µM)

CN[C@H](CC(C)C)C(=O)N[C@H]1C(=O)N[C@@H](CC(N)=O)C(=O)N[C@H]2C(=O)N[C@H]3C(=O)N[C@H](C(=O)N[C@H](C(=O)O)c4cc(O)cc(O)c4-c4cc3ccc4O)[C@H](O)c3ccc(c(Cl)c3)Oc3cc2cc(c3O[C@@H]2O[C@H](CO)[C@@H](O)[C@H](O)[C@H]2O[C@H]2C[C@](C)(N)[C@H](O)[C@H](C)O2)Oc2ccc(cc2Cl)[C@H]1O
MIC: 0.12 µg/mL (≈ 0.0828 µM)

CCCCCCCCCCCCCCCC(=O)NS(=O)(=O)Oc1ccc(CCNC(=O)OC(C)(C)C)cc1
MIC (broth dilution; R6): 50 µg/mL (≈ 90.1 µM)

COc1ccc2cc1Oc1cc(ccc1OC)CCC(N[C@@H]1CCCc3ccccc31)CCCC2 (some centres unmarked)
MIC (broth dilution): > 100 µg/mL
